From the M2OR odorant receptor database
Positions count from the first letter of the chain named.

Experiments:
Details in all cases: stereoisomer not certain
O1440 = tested on: T1, O1440
T1 sequence (whole entry): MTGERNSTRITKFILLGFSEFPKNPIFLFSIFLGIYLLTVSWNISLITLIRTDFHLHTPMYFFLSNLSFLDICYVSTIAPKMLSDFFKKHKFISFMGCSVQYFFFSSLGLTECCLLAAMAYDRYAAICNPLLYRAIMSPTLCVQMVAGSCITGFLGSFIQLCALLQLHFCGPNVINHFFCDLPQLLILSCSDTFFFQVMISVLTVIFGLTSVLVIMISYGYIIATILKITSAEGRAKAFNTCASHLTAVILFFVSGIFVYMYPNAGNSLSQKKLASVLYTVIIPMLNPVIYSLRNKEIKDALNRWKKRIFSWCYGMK
How it was run: (§1)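 Each receptor–molecule pair is labelled responsive or non-responsive (inactive) according to whether the original authors judged the measured signal statistically different from baseline. The data were taken from the main text and supplementary material of published papers and checked for typos and inconsistencies. Assay methods differed by source, with transient luciferase assays in mammalian cell lines being common.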

O2A25 = tested on: T2, O2A25
T2 sequence (whole entry): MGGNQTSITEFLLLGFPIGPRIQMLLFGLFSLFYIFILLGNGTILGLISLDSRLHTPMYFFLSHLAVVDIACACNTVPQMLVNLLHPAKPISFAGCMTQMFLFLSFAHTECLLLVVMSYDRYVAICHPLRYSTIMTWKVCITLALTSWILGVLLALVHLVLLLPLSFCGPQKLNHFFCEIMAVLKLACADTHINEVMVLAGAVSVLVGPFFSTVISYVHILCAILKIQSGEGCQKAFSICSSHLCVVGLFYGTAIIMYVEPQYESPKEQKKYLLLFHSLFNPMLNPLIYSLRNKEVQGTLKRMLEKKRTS
How it was run: as §1

O14A2 I133V = tested on: T3, O14A2 I133V
T3 sequence (whole entry): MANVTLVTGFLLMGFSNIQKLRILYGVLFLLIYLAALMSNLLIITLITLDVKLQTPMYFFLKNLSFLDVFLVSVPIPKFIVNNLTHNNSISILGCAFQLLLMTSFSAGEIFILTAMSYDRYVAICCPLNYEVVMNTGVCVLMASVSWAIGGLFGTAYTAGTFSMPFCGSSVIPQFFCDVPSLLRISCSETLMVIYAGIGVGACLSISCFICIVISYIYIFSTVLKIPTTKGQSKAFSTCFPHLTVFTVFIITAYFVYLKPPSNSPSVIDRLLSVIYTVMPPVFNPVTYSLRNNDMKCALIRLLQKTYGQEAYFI
How it was run: as §1

O14CZ = tested on: T4, O14CZ
T4 sequence (whole entry): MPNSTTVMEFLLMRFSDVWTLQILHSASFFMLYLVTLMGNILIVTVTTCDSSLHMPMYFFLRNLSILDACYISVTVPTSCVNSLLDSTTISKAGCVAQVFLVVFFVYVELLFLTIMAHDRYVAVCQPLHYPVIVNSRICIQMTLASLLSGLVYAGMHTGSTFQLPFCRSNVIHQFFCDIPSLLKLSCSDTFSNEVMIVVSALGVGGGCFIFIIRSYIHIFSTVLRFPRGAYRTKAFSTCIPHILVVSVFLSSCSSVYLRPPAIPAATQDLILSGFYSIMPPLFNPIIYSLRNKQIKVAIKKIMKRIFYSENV
How it was run: as §1

O14I1 V36A D50N Y216C = tested on: T5, O14I1 V36A D50N Y216C
T5 sequence (whole entry): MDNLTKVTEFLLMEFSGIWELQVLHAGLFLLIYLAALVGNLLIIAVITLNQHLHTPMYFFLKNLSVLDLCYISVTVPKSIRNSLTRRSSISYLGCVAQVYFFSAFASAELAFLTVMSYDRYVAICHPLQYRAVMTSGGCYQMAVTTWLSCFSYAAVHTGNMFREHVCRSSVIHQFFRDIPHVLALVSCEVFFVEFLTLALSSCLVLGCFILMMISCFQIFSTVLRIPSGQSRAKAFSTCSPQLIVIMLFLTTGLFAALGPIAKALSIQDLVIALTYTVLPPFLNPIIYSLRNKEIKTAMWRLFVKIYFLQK
How it was run: as §1

O14J1 N3Y = tested on: T6, O14J1 N3Y
T6 sequence (whole entry): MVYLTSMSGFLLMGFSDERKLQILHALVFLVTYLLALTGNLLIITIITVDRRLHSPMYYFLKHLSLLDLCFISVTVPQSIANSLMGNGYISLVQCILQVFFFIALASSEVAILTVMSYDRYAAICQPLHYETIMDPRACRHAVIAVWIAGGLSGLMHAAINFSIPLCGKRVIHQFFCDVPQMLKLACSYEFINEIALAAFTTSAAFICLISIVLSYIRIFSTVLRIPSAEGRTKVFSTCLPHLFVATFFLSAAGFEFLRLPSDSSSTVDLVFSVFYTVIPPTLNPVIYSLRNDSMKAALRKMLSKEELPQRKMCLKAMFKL
How it was run: as §1

O14K1 D119Y = tested on: T7, O14K1 D119Y
T7 sequence (whole entry): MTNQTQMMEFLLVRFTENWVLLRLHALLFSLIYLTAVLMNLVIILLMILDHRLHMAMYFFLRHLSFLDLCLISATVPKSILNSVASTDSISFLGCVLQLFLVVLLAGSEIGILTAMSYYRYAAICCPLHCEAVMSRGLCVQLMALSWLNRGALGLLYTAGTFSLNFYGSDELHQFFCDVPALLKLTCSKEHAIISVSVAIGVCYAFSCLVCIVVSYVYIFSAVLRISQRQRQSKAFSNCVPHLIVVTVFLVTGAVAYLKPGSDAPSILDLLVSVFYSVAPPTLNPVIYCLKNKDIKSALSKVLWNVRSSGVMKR
How it was run: as §1

O2AE1 = tested on: T8, O2AE1
T8 sequence (whole entry): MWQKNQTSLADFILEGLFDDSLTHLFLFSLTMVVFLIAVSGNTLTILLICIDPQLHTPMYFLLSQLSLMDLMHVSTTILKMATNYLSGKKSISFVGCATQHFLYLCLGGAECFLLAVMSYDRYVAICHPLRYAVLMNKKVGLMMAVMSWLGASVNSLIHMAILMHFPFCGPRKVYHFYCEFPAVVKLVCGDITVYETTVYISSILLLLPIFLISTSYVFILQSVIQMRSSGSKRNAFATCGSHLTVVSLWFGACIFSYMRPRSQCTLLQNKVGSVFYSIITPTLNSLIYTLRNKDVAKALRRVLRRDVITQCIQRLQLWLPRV
How it was run: as §1

O2AJ1 = tested on: T9, O2AJ1
T9 sequence (whole entry): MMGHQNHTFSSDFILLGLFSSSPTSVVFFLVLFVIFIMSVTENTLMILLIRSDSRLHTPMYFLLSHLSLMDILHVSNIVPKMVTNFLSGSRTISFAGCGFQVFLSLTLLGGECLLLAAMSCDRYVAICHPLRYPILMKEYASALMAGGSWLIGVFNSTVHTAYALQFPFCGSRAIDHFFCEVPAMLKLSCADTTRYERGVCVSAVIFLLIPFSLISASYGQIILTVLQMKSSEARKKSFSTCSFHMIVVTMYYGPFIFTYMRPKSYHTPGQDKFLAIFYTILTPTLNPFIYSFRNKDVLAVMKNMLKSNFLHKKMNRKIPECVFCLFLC
How it was run: as §1

O2AK2 S99N = tested on: T10, O2AK2 S99N
T10 sequence (whole entry): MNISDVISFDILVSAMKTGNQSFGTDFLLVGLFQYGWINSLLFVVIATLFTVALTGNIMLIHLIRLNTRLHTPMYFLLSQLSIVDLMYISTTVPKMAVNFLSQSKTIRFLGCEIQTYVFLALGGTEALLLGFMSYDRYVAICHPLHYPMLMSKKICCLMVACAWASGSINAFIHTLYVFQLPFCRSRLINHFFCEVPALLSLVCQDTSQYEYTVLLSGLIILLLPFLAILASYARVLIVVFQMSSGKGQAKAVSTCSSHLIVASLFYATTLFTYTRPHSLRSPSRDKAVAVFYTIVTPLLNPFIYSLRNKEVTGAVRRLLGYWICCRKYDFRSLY
How it was run: as §1

O2T11 = tested on: T11, O2T11
T11 sequence (whole entry): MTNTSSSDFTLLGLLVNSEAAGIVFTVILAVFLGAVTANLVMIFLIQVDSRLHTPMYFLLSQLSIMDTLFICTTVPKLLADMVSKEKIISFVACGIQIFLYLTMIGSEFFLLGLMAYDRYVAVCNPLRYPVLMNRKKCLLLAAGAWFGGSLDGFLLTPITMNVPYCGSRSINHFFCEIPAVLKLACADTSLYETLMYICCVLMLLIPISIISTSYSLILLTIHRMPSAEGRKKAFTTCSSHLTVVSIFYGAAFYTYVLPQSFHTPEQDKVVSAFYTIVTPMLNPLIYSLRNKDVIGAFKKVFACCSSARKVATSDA
How it was run: as §1

O2T27 L36V V134D = tested on: T12, O2T27 L36V V134D
T12 sequence (whole entry): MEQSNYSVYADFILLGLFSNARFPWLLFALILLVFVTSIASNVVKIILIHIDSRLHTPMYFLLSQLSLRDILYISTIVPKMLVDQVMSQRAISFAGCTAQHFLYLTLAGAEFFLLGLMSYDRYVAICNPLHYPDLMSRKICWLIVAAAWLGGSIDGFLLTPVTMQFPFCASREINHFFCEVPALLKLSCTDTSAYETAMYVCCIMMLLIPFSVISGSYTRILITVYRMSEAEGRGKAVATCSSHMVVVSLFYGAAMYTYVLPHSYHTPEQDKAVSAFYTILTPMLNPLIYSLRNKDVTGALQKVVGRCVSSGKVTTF
How it was run: as §1

O2T29 Q24R = tested on: T13, O2T29 Q24R
T13 sequence (whole entry): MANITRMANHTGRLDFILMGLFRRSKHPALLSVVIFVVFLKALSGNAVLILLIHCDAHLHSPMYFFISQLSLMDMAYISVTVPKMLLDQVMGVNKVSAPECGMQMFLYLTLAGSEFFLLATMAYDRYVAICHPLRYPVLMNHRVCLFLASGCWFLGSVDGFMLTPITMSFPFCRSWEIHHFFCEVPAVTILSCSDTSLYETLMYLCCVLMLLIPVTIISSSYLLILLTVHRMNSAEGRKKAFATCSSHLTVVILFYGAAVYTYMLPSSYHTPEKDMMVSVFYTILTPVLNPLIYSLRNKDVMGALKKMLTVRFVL
How it was run: as §1

O2T33 A169V = tested on: T14, O2T33 A169V
T14 sequence (whole entry): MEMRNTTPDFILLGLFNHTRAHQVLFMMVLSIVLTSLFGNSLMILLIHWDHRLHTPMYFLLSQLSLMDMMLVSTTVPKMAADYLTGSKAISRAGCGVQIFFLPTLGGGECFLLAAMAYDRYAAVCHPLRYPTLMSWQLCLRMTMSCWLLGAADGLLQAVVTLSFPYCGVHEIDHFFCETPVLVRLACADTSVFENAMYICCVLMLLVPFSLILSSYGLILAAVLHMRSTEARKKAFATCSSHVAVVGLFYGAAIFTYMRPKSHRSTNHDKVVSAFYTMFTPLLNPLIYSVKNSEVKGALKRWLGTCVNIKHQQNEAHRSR
How it was run: as §1

O2T33 G297E I309L = tested on: T15, O2T33 G297E I309L
T15 sequence (whole entry): T14 sequence (whole entry) with V169A, G297E, I309L
How it was run: as §1

O2T34 Q6P R267P = tested on: T16, O2T34 Q6P R267P
T16 sequence (whole entry): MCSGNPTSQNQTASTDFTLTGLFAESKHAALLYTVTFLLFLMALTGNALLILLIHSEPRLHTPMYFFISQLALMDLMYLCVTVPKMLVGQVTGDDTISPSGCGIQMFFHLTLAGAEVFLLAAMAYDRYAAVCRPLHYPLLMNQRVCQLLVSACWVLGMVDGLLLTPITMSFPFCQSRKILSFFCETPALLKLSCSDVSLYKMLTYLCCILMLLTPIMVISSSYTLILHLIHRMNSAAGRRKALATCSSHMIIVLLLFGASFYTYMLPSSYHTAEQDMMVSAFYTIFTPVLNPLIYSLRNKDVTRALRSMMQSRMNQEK
How it was run: as §1

O2T34 R267P = tested on: T17, O2T34 R267P
T17 sequence (whole entry): T16 sequence (whole entry) with P6Q
How it was run: as §1

O4A47 = tested on: T18, O4A47
T18 sequence (whole entry): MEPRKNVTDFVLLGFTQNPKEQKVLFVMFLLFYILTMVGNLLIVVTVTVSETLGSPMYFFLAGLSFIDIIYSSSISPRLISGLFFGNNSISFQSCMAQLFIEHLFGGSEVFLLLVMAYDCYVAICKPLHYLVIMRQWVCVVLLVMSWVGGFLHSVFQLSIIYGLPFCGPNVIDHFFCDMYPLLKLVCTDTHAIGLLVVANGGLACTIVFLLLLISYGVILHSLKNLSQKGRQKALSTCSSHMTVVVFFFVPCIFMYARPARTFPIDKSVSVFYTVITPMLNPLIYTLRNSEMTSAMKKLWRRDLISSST
How it was run: as §1

O4C46 S240F C252Y K288R = tested on: O4C46 S240F C252Y K288R
How it was run: as §1

O4F15 A272T = tested on: T19, O4F15 A272T
T19 sequence (whole entry): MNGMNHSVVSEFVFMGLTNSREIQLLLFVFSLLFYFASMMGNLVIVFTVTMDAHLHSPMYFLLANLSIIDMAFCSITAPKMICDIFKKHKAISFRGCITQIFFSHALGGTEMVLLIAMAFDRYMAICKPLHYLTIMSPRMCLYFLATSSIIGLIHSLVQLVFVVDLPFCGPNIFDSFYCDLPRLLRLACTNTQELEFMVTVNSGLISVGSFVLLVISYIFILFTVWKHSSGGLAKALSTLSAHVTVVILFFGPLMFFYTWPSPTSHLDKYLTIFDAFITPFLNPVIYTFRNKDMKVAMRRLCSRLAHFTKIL
How it was run: as §1

Measured: odorant receptor agonist call

O=C1CCCCCCC=CCCCCCCC1
active: O1440

CC1CC=CCCCCCCCCC(=O)C1 (configuration not stated)
active: O1440

c1ccc2ncccc2c1
active: O2A25

CC1=C(O)C(=O)C(C)O1 (configuration not stated)
not listed: O1440
inactive: all other assays above
